Experimental data reported in ChEMBL document CHEMBL1212920, “Discovery of 6-(aminomethyl)-5-(2,4-dichlorophenyl)-7-methylimidazo[1,2-a]pyrimidine-2-carboxamides as potent, selective dipeptidyl peptidase-4 (DPP4) inhibitors” (J Med Chem, 2010).
Blank lines part the entries; values can stand above or below the compound they belong to.

Legend:
[1] = AUC (0 to infinity) in rat at 5 umol/kg, intra arterial and 2 umol/kg, po; type: ADME, organism-based; parameters: dose 5 umol/kg, route oral, time infinity; conditions: plasma
Procedure, shortened: (§1)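 Rat pharmacokinetics after a 5 μmol/kg intraarterial dose and a 2 μmol/kg oral dose, with water as vehicle. Urine collected over 24 h and the fraction of dose excreted as unchanged parent measured. Terminal half-life estimated after intraarterial dosing.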

Canis familiaris = experiment: Volume of distribution at steady state in dog at 5 umol/kg, intra arterial and 2 umol/kg, po; type: ADME, organism-based, Canis lupus familiaris; conditions: in vivo
[2] = Membrane permeability by PAMPA assay; type: ADME; conditions: read-out: permeability
[3] = Oral bioavailability in dog at 2 umol/kg, po; type: ADME, organism-based, Canis lupus familiaris; conditions: in vivo
Rattus norvegicus = experiment: Volume of distribution at steady state in rat at 5 umol/kg, intra arterial and 2 umol/kg, po; type: ADME, organism-based; conditions: in vivo; procedure, shortened: as §1
Mus musculus [4] = experiment: Antidiabetic activity in ob/ob mouse assessed as reduction in blood glucose level at 1 umol/kg, po administered 1 hr prior to glucose challenge by oral glucose tolerance test; type: functional; parameters: scale not given: the % may be the effect or the level left
Procedure, shortened: (§2)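 Male ob/ob mice, 13-14 weeks old, fed a 10% fat diet, fasted overnight. Given vehicle (water) or inhibitor orally at -60 min, then oral glucose 2 g/kg at 0 min. Tail bleeds into EDTA tubes at -60, 0, 15, 30, 60, 90 and 120 min. Plasma glucose read by glucometer, insulin by mouse ELISA. Mean of 12-24 mice/group; one-way ANOVA with Dunnett's test.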

[5] = Cmax in rat at 5 umol/kg, intra arterial and 2 umol/kg, po after 0.6 hrs; type: ADME, organism-based; parameters: dose 5 umol/kg, route oral; conditions: in vivo; procedure, shortened: as §1
[6] = Clearance in iv dosed rat; type: ADME, organism-based; conditions: in vivo; procedure, shortened: as §1
[7] = Drug excretion in dog urine at 5 umol/kg, intra arterial and 2 umol/kg, po; type: ADME, organism-based, Canis lupus familiaris; conditions: read-out: Activity
[8] = Drug excretion in rat urine at 5 umol/kg, intra arterial and 2 umol/kg, po; type: ADME, organism-based; conditions: read-out: Activity; procedure, shortened: as §1
[9] = Oral bioavailability in rat at 2 umol/kg, po; type: ADME, organism-based; conditions: in vivo; procedure, shortened: as §1
[10] = Half life in dog at 5 umol/kg, intra arterial and 2 umol/kg, po; type: ADME, organism-based, Canis lupus familiaris; conditions: in vivo
[11] = Clearance in iv dosed dog; type: ADME, organism-based, Canis lupus familiaris; conditions: in vivo
Mus musculus [12] = experiment: Antidiabetic activity in ob/ob mouse assessed as reduction in blood glucose level at 3 umol/kg, po administered 1 hr prior to glucose challenge by oral glucose tolerance test; type: functional; parameters: scale not given: the % may be the effect or the level left; procedure, shortened: as §2
[13] = Half life in rat at 5 umol/kg, intra arterial and 2 umol/kg, po; type: ADME, organism-based; conditions: in vivo; procedure, shortened: as §1
Dipeptidyl peptidase 8 = Dipeptidyl peptidase 8 (Homo sapiens, UniProt Q6V1X1); experiment: Inhibition of human DPP8
Dipeptidyl peptidase 9 = Dipeptidyl peptidase 9 (Homo sapiens, UniProt Q86TI2); experiment: Inhibition of human DPP9
Mus musculus [14] = experiment: Antidiabetic activity in ob/ob mouse assessed as increase in insulin level at 3 umol/kg, po administered 1 hr prior to glucose challenge by oral glucose tolerance test; type: functional; procedure, shortened: as §2
hERG (KCNH2) = hERG (KCNH2) (Homo sapiens, UniProt Q12809); experiment: Inhibition of human ERG at 10 uM
Mus musculus [15] = experiment: In vivo inhibition of DPP4 activity in ob/ob mouse plasma at 1 umol/kg, po; type: functional
Mus musculus [16] = experiment: Antidiabetic activity in ob/ob mouse assessed as increase in insulin level at 1 umol/kg, po administered 1 hr prior to glucose challenge by oral glucose tolerance test; type: functional; procedure, shortened: as §2
Mus musculus [17] = experiment: In vivo inhibition of DPP4 activity in ob/ob mouse plasma at 3 umol/kg, po; type: functional
[18] = Cmax in ob/ob mouse at 3 mg/kg, po after 1 hr; type: ADME, organism-based; parameters: dose 3 mg/kg, route oral; conditions: in vivo
[19] = Permeability across human Caco-2 cells; type: ADME, cell-based; conditions: read-out: permeability

hERG (KCNH2), sequence (Q12809 whole entry): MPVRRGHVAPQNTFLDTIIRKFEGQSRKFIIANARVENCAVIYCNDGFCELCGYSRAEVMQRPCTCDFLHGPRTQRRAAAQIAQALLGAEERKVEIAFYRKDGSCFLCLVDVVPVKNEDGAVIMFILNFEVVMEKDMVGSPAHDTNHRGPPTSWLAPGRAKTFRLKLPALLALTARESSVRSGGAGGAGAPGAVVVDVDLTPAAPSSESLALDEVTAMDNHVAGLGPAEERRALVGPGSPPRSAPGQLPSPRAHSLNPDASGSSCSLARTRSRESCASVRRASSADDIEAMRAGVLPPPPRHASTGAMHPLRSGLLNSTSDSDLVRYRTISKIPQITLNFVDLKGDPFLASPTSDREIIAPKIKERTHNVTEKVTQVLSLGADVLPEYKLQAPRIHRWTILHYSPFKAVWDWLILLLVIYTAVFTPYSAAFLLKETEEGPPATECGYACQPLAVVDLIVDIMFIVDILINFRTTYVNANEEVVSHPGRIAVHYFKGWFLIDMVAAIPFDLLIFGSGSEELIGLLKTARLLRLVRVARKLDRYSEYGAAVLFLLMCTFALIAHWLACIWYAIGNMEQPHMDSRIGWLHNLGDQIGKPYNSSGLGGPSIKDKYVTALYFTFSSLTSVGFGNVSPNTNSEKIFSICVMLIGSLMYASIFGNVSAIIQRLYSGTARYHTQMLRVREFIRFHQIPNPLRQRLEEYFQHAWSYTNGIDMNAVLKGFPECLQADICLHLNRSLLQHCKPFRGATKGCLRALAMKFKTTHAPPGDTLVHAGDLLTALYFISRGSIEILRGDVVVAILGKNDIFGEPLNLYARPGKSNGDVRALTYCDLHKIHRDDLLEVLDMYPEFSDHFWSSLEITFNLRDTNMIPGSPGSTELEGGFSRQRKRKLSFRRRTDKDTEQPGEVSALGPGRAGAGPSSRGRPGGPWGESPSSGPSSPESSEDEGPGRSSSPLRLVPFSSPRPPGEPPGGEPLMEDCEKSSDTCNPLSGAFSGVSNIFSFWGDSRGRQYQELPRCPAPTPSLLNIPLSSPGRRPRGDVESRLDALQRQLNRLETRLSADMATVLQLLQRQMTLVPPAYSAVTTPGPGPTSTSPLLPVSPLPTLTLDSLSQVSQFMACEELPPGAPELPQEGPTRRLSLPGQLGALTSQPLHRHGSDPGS
Dipeptidyl peptidase 9, sequence (Q86TI2 whole entry): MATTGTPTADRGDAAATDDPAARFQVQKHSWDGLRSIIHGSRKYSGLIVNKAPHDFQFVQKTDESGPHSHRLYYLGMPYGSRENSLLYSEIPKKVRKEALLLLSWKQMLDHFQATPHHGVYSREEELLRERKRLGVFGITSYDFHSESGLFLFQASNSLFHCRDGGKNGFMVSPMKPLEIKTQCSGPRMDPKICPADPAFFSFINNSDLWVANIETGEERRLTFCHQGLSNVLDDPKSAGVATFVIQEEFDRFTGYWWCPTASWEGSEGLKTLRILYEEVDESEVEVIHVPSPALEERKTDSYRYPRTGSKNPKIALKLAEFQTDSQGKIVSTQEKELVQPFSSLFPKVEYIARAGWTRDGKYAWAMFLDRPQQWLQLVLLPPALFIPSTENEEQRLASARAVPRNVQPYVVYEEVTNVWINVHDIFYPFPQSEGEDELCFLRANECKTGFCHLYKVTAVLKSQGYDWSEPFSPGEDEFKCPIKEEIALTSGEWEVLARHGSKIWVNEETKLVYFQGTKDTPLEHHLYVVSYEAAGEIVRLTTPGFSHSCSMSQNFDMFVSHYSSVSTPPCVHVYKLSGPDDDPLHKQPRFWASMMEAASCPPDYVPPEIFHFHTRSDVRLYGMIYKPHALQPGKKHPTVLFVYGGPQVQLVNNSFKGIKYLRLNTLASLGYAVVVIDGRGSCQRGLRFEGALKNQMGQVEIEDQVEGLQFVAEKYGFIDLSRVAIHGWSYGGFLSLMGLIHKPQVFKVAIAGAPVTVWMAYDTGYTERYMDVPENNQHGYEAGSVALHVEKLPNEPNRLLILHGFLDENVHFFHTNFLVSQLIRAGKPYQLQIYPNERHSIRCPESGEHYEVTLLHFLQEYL
Dipeptidyl peptidase 8, sequence (Q6V1X1 whole entry): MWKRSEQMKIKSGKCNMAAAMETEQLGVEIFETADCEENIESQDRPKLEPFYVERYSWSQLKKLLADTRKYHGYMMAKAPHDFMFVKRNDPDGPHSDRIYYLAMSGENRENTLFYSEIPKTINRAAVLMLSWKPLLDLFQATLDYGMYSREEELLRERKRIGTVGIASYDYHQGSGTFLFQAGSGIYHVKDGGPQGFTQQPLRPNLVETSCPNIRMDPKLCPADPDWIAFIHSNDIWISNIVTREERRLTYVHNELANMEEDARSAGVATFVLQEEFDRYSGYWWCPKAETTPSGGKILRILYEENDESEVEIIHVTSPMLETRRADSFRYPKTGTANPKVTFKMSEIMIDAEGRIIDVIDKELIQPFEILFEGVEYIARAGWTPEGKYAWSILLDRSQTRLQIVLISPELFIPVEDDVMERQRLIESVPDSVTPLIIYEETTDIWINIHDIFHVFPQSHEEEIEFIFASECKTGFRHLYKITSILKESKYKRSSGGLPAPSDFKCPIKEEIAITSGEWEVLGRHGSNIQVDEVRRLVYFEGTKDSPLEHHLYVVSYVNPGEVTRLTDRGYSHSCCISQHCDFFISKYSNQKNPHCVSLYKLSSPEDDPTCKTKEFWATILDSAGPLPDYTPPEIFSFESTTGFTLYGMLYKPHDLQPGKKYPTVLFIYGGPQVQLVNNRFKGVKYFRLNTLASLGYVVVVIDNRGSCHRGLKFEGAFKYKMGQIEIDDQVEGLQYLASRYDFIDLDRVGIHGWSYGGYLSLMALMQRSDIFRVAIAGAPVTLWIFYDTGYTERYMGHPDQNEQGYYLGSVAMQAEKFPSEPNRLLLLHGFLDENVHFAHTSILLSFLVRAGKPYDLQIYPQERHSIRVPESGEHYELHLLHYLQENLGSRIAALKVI

AUC(0-inf) [1]: 0.714 µM·h
Vdss (Canis familiaris): 1.5 L/kg
Papp [2]: 46.4 ×10⁻⁶ cm/s
bioavailability [3]: 76%
Vdss (Rattus norvegicus): 1.3 L/kg
Cmax [5]: 324 nM
clearance [6]: 25.4 mL/min/kg
dose excreted [7]: 41%
dose excreted [8]: 56%
bioavailability [9]: 54%
half-life [10]: 4.6 h
clearance [11]: 7.9 mL/min/kg
half-life [13]: 1.6 h
SMILES: Cc1nc2nc(C(=O)N3CCOCC3)cn2c(-c2ccc(Cl)cc2Cl)c1CN
Activity (Mus musculus [4]): 66%
Activity (Mus musculus [12]): 63%

Ki (Dipeptidyl peptidase 8): > 10 µM
Ki (Dipeptidyl peptidase 9): > 10 µM
SMILES: Cc1nc2nc(C(=O)NC3CCN(C(C)C)CC3)cn2c(-c2ccc(Cl)cc2Cl)c1CN

Ki (Dipeptidyl peptidase 9): > 30 µM
SMILES: Cc1nc2nc(C(=O)NCCN3CCCCC3)cn2c(-c2ccc(Cl)cc2Cl)c1CN

Papp [2]: 51.8 ×10⁻⁶ cm/s
SMILES: Cc1nc2nc(C(=O)N3CCCC3)cn2c(-c2ccc(Cl)cc2Cl)c1CN

Further lines, the compound ahead of its results:

SMILES: CCn1nccc1NC(=O)c1cn2c(-c3ccc(Cl)cc3Cl)c(CN)c(C)nc2n1
Activity (Mus musculus [14]): 129%
Papp [2]: 66.9 ×10⁻⁶ cm/s
Vdss (Rattus norvegicus): 3.9 L/kg
inhibition at 10 µM (hERG (KCNH2)): 31%
inhibition in vivo at 1 µmol/kg (Mus musculus [15]): 62%
Activity (Mus musculus [16]): 93%
Activity (Mus musculus [4]): 40%
clearance [6]: 43.2 mL/min/kg
inhibition in vivo at 3 µmol/kg (Mus musculus [17]): 52.8%
dose excreted [8]: 4.4%
bioavailability [9]: 64%
Activity (Mus musculus [12]): 58%
half-life [13]: 2.1 h

SMILES: CCOC(=O)c1cn2c(-c3ccc(Cl)cc3Cl)c(CN)c(C)nc2n1
inhibition at 10 µM (hERG (KCNH2)): 23%

SMILES: Cc1nc2nc(-c3ccccc3)cn2c(-c2ccc(Cl)cc2Cl)c1CN
inhibition at 10 µM (hERG (KCNH2)): 74%

SMILES: Cc1nc2nc(C(=O)N3CC[C@H](NS(C)(=O)=O)C3)cn2c(-c2ccc(Cl)cc2Cl)c1CN
Cmax [18]: 45 nM
Papp [19]: < 1.5 ×10⁻⁶ cm/s
